Measurements pooled from the literature.
Protocols differ between the studies behind these lines.
Target: Cyclin-dependent kinase 2 (CDK2, Homo sapiens, UniProt P24941)
Technique: competition with immobilised ligand

O=C(c1ccc(Nc2nccc(-c3cc4ccccc4s3)n2)cc1)N1CCC(N2CCCC2)CC1
remaining binding (binding; 1 µM): 84%

COc1ncc2cc3ccccc3nc2c1C#N
remaining binding (cell-free assay; 5 µM): 100%

O=S(=O)(NC1CCC(c2cc(F)ccc2F)(S(=O)(=O)c2ccc(Cl)cc2)CC1)C(F)(F)F (stereo not shown)
remaining binding (cell-free assay; 1 µM): 100%

O=C(c1ccc(Nc2ncc(Cl)c(-c3ccc(Cl)s3)n2)cc1)N1CCC(N2CCCC2)CC1
remaining binding (binding; 1 µM): 27%

COc1cnc(Nc2cccc(S(N)(=O)=O)c2)nc1N1CCN(c2ccccc2)C(=O)C1
remaining binding (binding; 1 µM): 97%

N#Cc1ccccc1CSc1nnc2c(n1)[nH]c1ccccc12
remaining binding (binding; 10 µM): 82%

O=C(O)c1cc(-c2ccc(C3CCNCC3)cc2)c2ccc(-c3ccc(C(F)(F)F)cc3)cc2c1
remaining binding (cell-free assay; 1 µM): 100%

O=C(Nc1c[nH]nc1C(=O)NC1CCNCC1)c1cc(F)cc(F)c1
remaining binding (binding; 1 µM): 98%

Cc1cnc(Nc2ccc(C(=O)N3CCC(N4CCCC4)CC3)cc2)nc1-c1cc2ccccc2s1
remaining binding (binding; 1 µM): 35%

CNC(=O)[C@@H]1CC[C@@H](n2c(-c3ccc4cnccc4c3)nc3ccc(C(=O)NCc4cccc(C(N)=O)c4)cc32)C1
remaining binding (binding; 1 µM): 100%

F[C@@H]1CCN(c2nccc(-c3cnn4ncccc34)n2)C1
remaining binding (binding; 1 µM): 100%

C[C@@H]1CN(c2ccc3ncc(-c4ccc5[nH]nc(C6CC6)c5c4)n3n2)C[C@H](C)O1
remaining binding (binding; 0.5 µM): 84%

COc1ccc2cc(OCC3(C(=O)O)CN(C(=O)c4ccc(F)cc4)C3)ccc2c1
remaining binding (cell-free assay; 1 µM): 91%

FC(F)(F)Oc1cccc(-c2cnc3ccc(-c4ccncc4)nn23)c1
remaining binding (cell-free assay; 5 µM): 81%

Cc1cc(C)c(-n2ccn3nc(-c4cccnc4)cc23)cc1NC(=O)c1cc(C#N)cc(S(F)(F)(F)(F)F)c1
remaining binding (cell-free assay; 0.1 µM): 99%

C[C@H]1CCN(c2nccc(-c3cnn4ncccc34)n2)C1
remaining binding (binding; 1 µM): 95%
